In ChEMBL document CHEMBL4513216, “Probing the Open Global Health Chemical Diversity Library for Multistage-Active Starting Points for Next-Generation Antimalarials” (ACS Infect Dis, 2020):

Assay: Toxicity liver stage against HepG2, at 10uM
Format: cell-based
Set-up: test concentration 10 uM, cell line HepG2-A16-CD81EGFP
Conditions: human, HepG2-A16-CD81EGFP cells; read-out: INHIBITION
Outline: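 Uninfected HepG2-A16-CD81EGFP cells, 3 × 10^3 per well, 1536-well, plated on prespotted compound at 10 μM final, parasite-free screening media added to match infected plates; puromycin 10 μM positive, DMSO 0.5% negative; run in parallel with 48 h PbLuc assay at 37 °C, 5% CO2; viability by CellTiter-Glo luminescence, normalized to controls.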

SMILES | cytotoxicity at 10 µM
Cc1ccc(CN2Cc3c(C(=O)N4CCCC4)nn(C)c3C2)s1 | -0.704%
O=C(NCCC(O)c1cccs1)c1ccco1 (stereo unspecified) | -14.7%
COc1cc(C)nc(N2CCN(Cc3nccn3C)CC2)n1 | -1.8%
Nc1ncc(-c2ccc(Cl)cc2)c(C2CCCNC2)n1 (stereo unspecified) | -7.64%
CCn1cc(N)c(-c2nnc3n2CCC3)n1 | -12.1%
COCCN1CCN(Cc2coc(-c3ccccc3Cl)n2)CC1 | -1.67%
CN(C)C(=O)N1Cc2ccccc2C2(CCNCC2)C1 | 1.26%
Cc1ccc(CN2CCC3(CCC3NS(=O)(=O)c3ccccc3)CC2)o1 (stereo unspecified) | -2.97%
Cn1cc(CN2CCCC3(CCCCN3S(C)(=O)=O)C2)cn1 (stereo unspecified) | -76.3%
CN1CC2(CCCCN2C(=O)c2ccsc2)CC1=O (stereo unspecified) | 2.73%
Cc1cccc(NC(=O)c2cnc(C3CCCNC3)cn2)n1 (stereo unspecified) | 3.04%
COc1ccc(F)cc1CN1CCCC1Cn1nc(C)nc1C (stereo unspecified) | -2.41%
O=C(c1cccnc1O)N1CCC2(CCCO2)CC1 | 7.28%
CN(C)C(=O)Cc1ccccc1NCc1nc(Cc2ccccc2)no1 | 1.9%
c1cncc(COCc2nnc3n2CCN(Cc2cccs2)C3)c1 | 0.399%
CC(C)N1CCC2(CC1)CN(C)C(=O)C[C@H]2C(F)(F)F | -160%
O=C(c1ccc(-c2cccc3c2CCNC3)o1)N1CCOCC1 | 3.34%
CC(C#N)CNC(=O)Nc1ccc(-c2cc[nH]n2)cc1 (stereo unspecified) | -3.27%
O=C(c1nc(=O)[nH][nH]1)N1CCCC(c2cc(C(F)(F)F)[nH]n2)C1 (stereo unspecified) | -12.3%
Cc1oc(-c2ccco2)nc1CC(=O)N1CCC(CCO)C1 (stereo unspecified) | -2.02%
CCC[C@@H]1CN(Cc2ccc(C(F)(F)F)nc2)C[C@H]1C(=O)O | 0.425%
CC1CN(C)c2ccccc2N(C(=O)c2c[nH]c(C(C)C)n2)C1 (stereo unspecified) | 3.61%
O=C(NCc1ccc2c(c1)OCO2)c1ccccc1C1CCNC1 (stereo unspecified) | -3.6%

SMILES | cytotoxicity at 10 µM
CN(C)C(=O)Cc1nc(CN2CCOC(Cn3cccn3)C2)cs1 (stereo unspecified) | 0.743%
COc1cccc(S(=O)(=O)N2CCCCC2CCN2CCCC2=O)c1 (stereo unspecified) | 7.12%
Cc1c[nH]nc1C1CCN(S(=O)(=O)N(C)C)C1 (stereo unspecified) | -13%
CCc1ccc(CN2CCN(C(=O)C(C)C)[C@@H]3CS(=O)(=O)C[C@@H]32)cc1 | 2.11%
Cc1ccc(CN2CCc3c(COC(C)C)nn(C)c3C2)s1 | 0.661%
Cc1cnc(CN(Cc2cccc(O)c2)CC2CC2)cn1 | 16.7%
CCCn1cnnc1CNC(=O)C1COc2c(cccc2OC)C1 (stereo unspecified) | -1.26%
COCCN1CCN(Cc2cccc(OCC(N)=O)c2)CC1C (stereo unspecified) | 2.43%
CCNC(=O)c1cc2n(n1)CCCO2 | 1.25%
Cc1nc(C2CCCN(C(=O)c3cc(C)sc3C)C2)no1 (stereo unspecified) | 6.86%
CCc1nccn1CCCn1ccnc1-c1[nH]cnc1C | 10%
CCCC(C(=O)NC1CCN(S(C)(=O)=O)CC1)c1ccccc1 (stereo unspecified) | -1.38%
CN1CC(=O)N(c2cnn(C)c2)CC12CCN(C(=O)c1ccsc1)C2 (stereo unspecified) | -1.37%
CCOc1ccc(C(=O)NC2CCN(c3ncccn3)CC2)cc1C | -10.1%
COc1ccc(CN2CCn3cc(CNC(=O)CC4CC4)nc3C2)cc1 | -82.6%
Cc1ccccc1C(O)CNS(=O)(=O)Cc1cccc(C#N)c1 (stereo unspecified) | -5.43%
CCOC(=O)CNC(=O)NCc1cccn1Cc1ccc(F)cc1 | 11.6%
CCC(=O)NC1CCCN(C(=O)Nc2cccc(COC(C)C)c2)C1 (stereo unspecified) | 7.96%
Cc1nnc(NC(=O)CCc2c(C)nn3cnnc3c2C)s1 | -1.7%
CC[C@@H]1N(Cc2ccc(C)o2)CCC[C@]12CCC(=O)N2CCOC | 10.5%
CCCn1nc2c(cc1=O)CN(Cc1ncc(C(C)(C)C)o1)CC2 | -7.17%
COc1ccc(C[C@H]2CN(C(=O)c3cnoc3)CC[C@@H]2OC)cc1 | 4.09%
COc1ccc(COCC(=O)N2CCC(c3nncn3C)CC2)cc1 | 4.9%

SMILES | cytotoxicity at 10 µM
Cc1ccc(CNC(=O)Nc2nncs2)n1C | -0.545%
Cc1cccc(CCC(=O)NCC2CCCN2c2cccnn2)c1 (stereo unspecified) | -3.96%
CCS(=O)(=O)N1CCC2(CCCN(Cc3ccc(F)c(F)c3)C2=O)C1 (stereo unspecified) | 17.6%
O=C(CC1CCc2ccccc21)NCCSc1cnn[nH]1 (stereo unspecified) | 0.878%
COC(=O)CNC(=O)c1cn(Cc2ccccc2F)nn1 | 4.98%
CNC(=O)C1CCN(S(C)(=O)=O)CC1 | -4.81%
COc1ccc(Cl)cc1NCC(=O)N(Cc1ccncc1)C1CC1 | 13.7%
CC(O)CN(C)C(=O)Nc1ccn(-c2cccc(C(F)(F)F)c2)n1 (stereo unspecified) | 4.85%
O=C(c1ccsc1)N1CCc2nnc(COc3cncnc3)n2CC1 | 1.72%
O=S(=O)(C1CC1)N1CCc2ncc(Cn3cccn3)n2CC1 | 9.58%
Cc1ccc(NC(=O)c2cc3c(=O)n(C)c(=O)n(C)c3nc2C)cc1Cl | -7.15%
CC(Cc1cn(CCc2nnn[nH]2)nn1)c1ccccc1 (stereo unspecified) | 3.78%
Cc1nc(C)c(CC(=O)N2CCN(CC(C)C)CC2)c(=O)[nH]1 | -12.3%
COc1ccc2c(c1)OCC(CNC(=O)c1ccc3[nH]nnc3c1)C2 (stereo unspecified) | -7.72%
Cc1cc(NC(=O)c2ccc(F)cc2F)n(C)n1 | -2.18%
O=C(CCN1CCc2ccccc21)N1C[C@@H](O)[C@H](N2CCCC2)C1 | -17.8%
CCOc1ccc(N(CCC#N)C(=O)c2ccc(SC)nc2)cc1 | 5.93%
Cc1ccc2nc(C3CCN(CC(C)C)CC3)nc(O)c2c1 | 7.69%
COc1ncccc1C(=O)Nc1cccc(C[S+](C)[O-])c1C (stereo unspecified) | 2.28%
CC(C)(C)n1ncc2c1NC(=O)CC2c1ccccc1 (stereo unspecified) | 19.2%
OC1(CN2CCC(Cc3ncccn3)CC2)CCOCC1 | 16.6%
CN1CC(Nc2nc3c(cnn3C(C)(C)C)c(=O)[nH]2)CCC1=O (stereo unspecified) | -4.26%
COCC(=O)N1CCC(c2nc3ccc(N4CCCC4)cn3n2)CC1 | -15.4%

SMILES | cytotoxicity at 10 µM
Cc1ncsc1CN1CC[C@H]2C[C@H](c3ccncn3)O[C@@H]2C1 | 4.87%
CC1(C(=O)N2CCOCC2)CN(Cc2ccccc2F)CCO1 (stereo unspecified) | 2.03%
O=C1CN(Cc2nnc(-c3ccc(Cl)cc3)o2)CCN1 | -0.238%
O=S(=O)(C1CC1)N1CCO[C@H]2[C@H](OCCN3CCCC3)CC[C@@H]21 | -5.63%
Cc1ccc(CN2CCCn3c(nc(Cn4ccnc4)cc3=O)C2)o1 | 5.89%
CN(C)S(=O)(=O)N1CCCC(c2ccncn2)C1 (stereo unspecified) | -15.3%
CN1C(=O)C2(CCN(Cc3cccnc3)CC2)c2cccc(F)c21 | 6.77%
Cc1cc(C(=O)NCCN2CCCCCC2)nn1C(C)(C)C | 2.45%
O=C(NCCc1cc(F)ccc1F)NCC(O)C1CC1 (stereo unspecified) | -2.99%
FC(F)(F)Cn1nnnc1SCCN1CCCCC1 | -61.4%
CC(=O)N1N=C(c2ccco2)OC1C(=O)NCCc1ccc(O)cc1 (stereo unspecified) | -1.19%
COc1cccc(CN2CCC3(CC2)CCN(c2ncc(F)cn2)C3)c1 | 1.42%
CNc1oc(-c2ccc(OC)c(S(=O)(=O)N(C)C)c2)nc1C#N | 1.71%
Cc1nc(NC(=O)N(C)Cc2ccsc2)nn1C | 1.81%
CN(C)C(=O)c1ccccc1NC(=O)N[C@@H]1c2ccccc2C[C@@H]1O | -43.1%
Cc1n[nH]c(C)c1CC(=O)N1CCC2(CC1)CN(C)CCN2C | 1.73%
CCOC(=O)CC1CCCCN1C(=O)c1cc(C)oc1C (stereo unspecified) | 5.44%
O=C(c1cc(Cl)c2c(c1)OCO2)N1CCN(c2ccccn2)CC1 | -2.67%
Cc1n[nH]c(C)c1CCC(=O)NC1CCCN(c2ccccc2F)C1 (stereo unspecified) | -13.7%
NCC(=O)N1CCCC1c1nccnc1Nc1ncccn1 (stereo unspecified) | -2.42%
CNC(=O)N1CCC2(CC1)CN(C(C)C)Cc1cc(F)ccc12 | -2.82%
c1csc(-c2nc(CN3CCOC(Cn4cccn4)C3)co2)c1 (stereo unspecified) | -11.1%
O=C(Cn1ccc2ccc(Cl)cc21)/N=c1\[nH]nc(C2CCCO2)s1 (stereo unspecified) | 10.8%

SMILES | cytotoxicity at 10 µM
COCC(O)CN1CCC(=O)N(CC2CC2)Cc2ccccc21 (stereo unspecified) | 2.76%
Cc1cc(S(=O)(=O)N2CCCc3cc(F)cc(F)c32)sc1C(=O)O | 21.8%
Cc1ccc(C2COCCN2C(=O)c2ccc(CN(C)C)cc2)o1 (stereo unspecified) | 0.692%
c1cncc(C2COC3(CCN(CC4CCOCC4)CC3)C2)c1 (stereo unspecified) | -10.4%
CC(C)NC(=O)c1ccc(NC(=O)NC(C)c2ccccn2)cc1 (stereo unspecified) | 9.44%
COCCN(C(=O)c1cnccn1)c1nc2c(s1)CCc1c-2cnn1C | -24.3%
CN(C)CCNC(=O)c1ccc2c(-c3nccs3)noc2c1 | 9.28%
CCS(=O)(=O)N1CCC2(COCc3cnc(N4CCOCC4)nc32)C1 (stereo unspecified) | -4.92%
COCCCn1cnnc1CNc1cc(C)nc2ccnn12 | -7.79%
O=C(CC(F)(F)F)N1C[C@@H]2CC[C@H]1CN(Cc1ccccc1)C2 | -3.63%
COc1ccccc1CCN[C@@H]1c2ccccc2C2(CCNCC2)[C@H]1O | 5.79%
CCCN(CCO)C(=O)c1cc(COc2ccc3c(c2)CCCC3)on1 | -159%
Cc1ncsc1C(=O)NCCn1nc(C2CCNC2)c2cccnc21 (stereo unspecified) | -0.98%
O=C(C1CCC2(CCN(CC3CCOCC3)CC2)O1)N1CCCCO1 (stereo unspecified) | 1.08%
CC(C)c1noc(CN(C)C(=O)c2ccccc2-c2nc[nH]n2)n1 | 10.4%
Cc1ncoc1C(=O)N1CCc2[nH]nc(-c3ccc4c(c3)OCO4)c2C1 | -143%
CC(O)CN1CCC(CN(C)CCC(=O)NC2CCCCC2)CC1 (stereo unspecified) | 4.11%
O=S(=O)(c1ccc(Cl)cc1)N1CCc2nc(C3CCNCC3)ncc2C1 | -17.3%
Cc1n[nH]c(C)c1CC(=O)N1CC[C@@](C)(O)[C@H](Oc2ccccc2)C1 | 2.85%
